GRIN3A LBD mod: modulates the human NR3A ligand-binding domain; NR3A LBD differential scanning fluorimetry, Tm shift; 0% = protein alone, 100% = glycine-bound protein; Tm shift relative to glycine control, % at 25 µM; hit rate 2.5% among 340,000;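 active means melting temperature shift of at least 10% of the positive control shift, at one fixed dose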
MPTP inh: blocks calcium-induced mitochondrial swelling. isolated mouse mitochondria, Ca2+ swelling absorbance, 30 min. inhibition, % at 10 µM. hit rate 1.4% among 360,000. AID 602449;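 active means inhibition of 50% or more, scaled per plate between neutral and stimulator controls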;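 further: 0% = DMSO wells given calcium and 100% = 1 mM EGTA wells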
aDG glyco up: increases alpha dystroglycan glycosylation. Pro5-aDG cells, alpha-DG glycosylation AlphaScreen (IIH6); 0% Pro5, 100% B10-LARGE cell signal. activation, % at 10 µM. hit rate 0.22% among 360,000;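 active means activation of at least 8% versus controls, or a plate z-score of at least 8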;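 further: Pro5 are CHO cells carrying HIG-tagged alpha-DG that lacks glycosylation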
proCasp7 act: activates human procaspase-7, counter-screen for procaspase-3 activators; P55210; recombinant procaspase-7, Ac-DEVD-pNA absorbance 405 nm; D23A/D198A/D206A triple mutant, cannot self-cleave; scale: DMSO 0, 5 µM enzyme 100; activation, % at 8.5 µM; hit rate 0.093% among 330,000;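 active means percent activation above the screen-wide mean plus 3 SD, cut at about 25% in these data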
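System: Uncleavable procaspase-7 mutant enzyme; Amount: 2 µM procaspase-7 mutant as dispensed; Schedule: 1 h compound preincubation, 2 h substrate cleavage, 25 °C; Measured by: 405 nm absorbance of p-nitroaniline; Evaluation: percent activation from buffer-corrected 0–120 min absorbance change; Control set: low DMSO alone, high DMSO plus 5 µM PC-7.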
proCasp3 act: activators of human procaspase-3 | P42574 | recombinant procaspase-3 D3A, Ac-DEVD-pNA absorbance 405 nm | activation, % at 8.5 µM | hit rate 0.11% among 330,000 | AID 463141;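 active means activation above the mean of all tested compounds plus 3 SD, cut at about 21% in these data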;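 further: 0% = DMSO alone and 100% = DMSO wells spiked with extra 5 µM PC-3 D3A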
Target sequence (P42574 whole entry D9A/D28A/D175A): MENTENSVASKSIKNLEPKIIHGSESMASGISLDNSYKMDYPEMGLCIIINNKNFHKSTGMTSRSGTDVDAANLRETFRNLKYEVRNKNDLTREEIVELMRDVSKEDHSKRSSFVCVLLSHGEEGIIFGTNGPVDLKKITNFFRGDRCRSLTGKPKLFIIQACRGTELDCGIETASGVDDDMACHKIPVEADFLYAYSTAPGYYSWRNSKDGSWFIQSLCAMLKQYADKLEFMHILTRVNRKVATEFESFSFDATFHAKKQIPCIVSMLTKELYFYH
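Assay system – Procaspase-3 D3A mutant · Benchmarks – DMSO low control, extra-enzyme high control · Technique – 405 nm absorbance of p-nitroaniline, reads at 0 and 120 min · Doses – 8.5 µM nominal · Measure – % activation between DMSO and enzyme-spiked controls · Also added – Ac-DEVD-pNA chromogenic peptide substrate · Schedule – 1 h compound preincubation, 2 h substrate hydrolysis at 25 °C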
Active calls of the source: *. Sampled rows, rich in hits. Any-hit rate of the full collection: about 3.7%.

For Cc1ccccc1OCc1nc(-c2ccc(Br)o2)no1 the results were GRIN3A LBD mod 16*, MPTP inh 1, aDG glyco up 0, proCasp7 act 6 and proCasp3 act 6.
`CCOc1ccc2[nH]c3c(NCCCOC)ncnc3c2c1` gave GRIN3A LBD mod -3, MPTP inh 1 and aDG glyco up 0.
`C/C(=N/NC(=O)c1ccoc1C)c1cccc(NC(=O)C(F)(F)F)c1` gave GRIN3A LBD mod 2, MPTP inh 0, aDG glyco up 0, proCasp7 act -11 and proCasp3 act -8.
Screening O=C(NCc1ccco1)/C(=C/c1ccccc1F)NC(=O)c1ccccc1 returned GRIN3A LBD mod 14*, MPTP inh 0, aDG glyco up 0, proCasp7 act 8 and proCasp3 act -2.
Screening CNC(=O)c1cc(S(=O)(=O)Nc2ccc(C)cc2C)ccc1C returned GRIN3A LBD mod 14*, MPTP inh 0, aDG glyco up 0, proCasp7 act -1 and proCasp3 act -4.
`CN=c1scc(-c2ccccc2F)n1/N=C/c1ccc(O)c(O)c1O` gave GRIN3A LBD mod 0, MPTP inh 17 and aDG glyco up 0.
`COc1ccc(Cn2nnnc2C(CC(C)C)N2CCN(c3ccccc3)CC2)cc1` (stereo unspecified) gave GRIN3A LBD mod 18*, MPTP inh 6, aDG glyco up 0, proCasp7 act 7 and proCasp3 act -6.
O[C@H]1CN(Cc2cccs2)[C@@H](c2ccccc2)C[C@@H]1n1cc(-c2ccc(F)cc2)nn1 was read as MPTP inh 1 and aDG glyco up 0.
O=C(Nc1nnc(Cc2ccc(Cl)cc2)s1)c1cccs1 was read as GRIN3A LBD mod 12*, MPTP inh 4, aDG glyco up 0, proCasp7 act 4 and proCasp3 act 3.
COc1ccc(COC(=O)c2cccc(S(=O)(=O)N3CCCC3)c2)cc1F was read as GRIN3A LBD mod 15*, MPTP inh 1, aDG glyco up 0, proCasp7 act -8 and proCasp3 act 12.
O=C(c1cc(COc2cccc(C(F)(F)F)c2)on1)N1CCC(c2ccccc2)CC1 was read as GRIN3A LBD mod -7, MPTP inh 0, aDG glyco up 0, proCasp7 act 2 and proCasp3 act -1.
Screening CCNC(=O)C1(C)CCCN1Cc1c(F)cccc1F (stereo unspecified) returned MPTP inh 0 and aDG glyco up 0.
COc1ccc(OC)c(S(=O)(=O)Nc2cccc3c(O)cccc23)c1 was read as GRIN3A LBD mod -3, MPTP inh 5, aDG glyco up 0, proCasp7 act -10 and proCasp3 act -8.
COc1ccc(-c2nn3c(-c4ccccc4)nnc3s2)cc1 was read as GRIN3A LBD mod 1, MPTP inh 9, aDG glyco up 0, proCasp7 act 8 and proCasp3 act 3.
For C=CCOc1ccc(/C=C/C(=O)OCC(=O)NCCCc2ccccc2)cc1 the results were GRIN3A LBD mod 15*, MPTP inh -1, aDG glyco up 0, proCasp7 act 4 and proCasp3 act 6.
Screening Cn1ncc(Br)c1C(=O)Nc1ccc(Cl)cn1 returned GRIN3A LBD mod 13*, MPTP inh 6, aDG glyco up 0, proCasp7 act -2 and proCasp3 act 10.
For COC(=O)c1ccc(C(=O)OC)c(NC(=O)C2CC(=O)N(C3CCCC3)C2)c1 (stereo unspecified) the results were GRIN3A LBD mod 0, MPTP inh -1 and aDG glyco up 0.
`CCOC(=O)C(C)Sc1nc2c(c(=O)[nH]c(=O)n2C)n1C/C=C(/C)Cl` (stereo unspecified) gave GRIN3A LBD mod 11*, MPTP inh -3, aDG glyco up 0, proCasp7 act -17 and proCasp3 act -18.
`CC(C)[C@H](NC(=O)c1ccc(Cl)c([N+](=O)[O-])c1)C(=O)NCc1ccc(F)cc1` gave GRIN3A LBD mod -9, MPTP inh 2, aDG glyco up 0, proCasp7 act 9 and proCasp3 act -7.
`O=C(/C=C/c1ccccc1Cl)Nc1ccccc1` gave GRIN3A LBD mod 20*, MPTP inh 24, aDG glyco up 0, proCasp7 act 6 and proCasp3 act -10.
`COC(=O)CNC(=O)/C=C/c1cc(Br)ccc1OC` gave GRIN3A LBD mod 0, MPTP inh -1, aDG glyco up 0, proCasp7 act 8 and proCasp3 act 2.

Compound activity: PubChem BioAssay, several laboratories
